Read-outs that look alike come from different tables or passages of the source.
Assays:
[1] = assay type: physicochemical; details: not told
[2] = test system: single bacterial cell
How it was run: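 Calculated rather than measured: the liposome-derived Papp was scaled to a single cell using an estimated cell surface area of ≈3 μm² and membrane thickness δ (one 4 nm membrane for Gram-positive, two 4 nm membranes for Gram-negative), giving a concentration-gradient-dependent influx.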

[3] = test system: Ochrobactrum sp. FrEM; assay: Biodegradation of glyphosate by Ochrobactrum sp. FrEM; assay type: cell-based; details: after 4.5 days, OD600 ≈ 0.8, 30 °C, pH 7
[4] = test system: active glyphosate transporter; details: cited from earlier work

O=C(O)CNCP(=O)(O)O [glyphosate, N-(phopshomethyl)glycine]
Papp at 20 mM ([1]; pH 4.1): 420 ×10⁻⁶ cm/s | Papp at 20 mM ([1]; pH 7): 37 ×10⁻⁶ cm/s | calculated maximum membrane permeation rate (dnout/dt)cell-perm-max ([2]; glyphosate concentration of 1 μM): −6.5 × 10^–22 mol·s^–1·cell^–1 | calculated maximum membrane permeation rate (dnout/dt)cell-perm-max ([2]; pH 7, 0.12 mM glyphosate, compared with Ochrobactrum sp. FrEM): −7.5 × 10^–20 mol·s^–1·cell^–1 | calculated maximum membrane permeation rate (dnout/dt)cell-perm-max ([2]; pH 7, 3 mM glyphosate, [Sin] = 0, compared with Achromobacter sp. MPS 12A): −1.9 × 10^–18 mol·s^–1·cell^–1 | maximum permeation rate higher than degradation rate ([2]; pH 7, 3 mM, versus degradation rate of Achromobacter sp. MPS 12A): 2 orders of magnitude | maximum glyphosate degradation rate (dn/dt)deg-cell [3]: −1.7 × 10^–21 mol·s^–1·cell^–1 | uptake rate of active glyphosate transporter (dnout/dt)cell-transport [4]: −1.8 × 10^–21 mol·s^–1·cell^–1 | Km ([4]; read-out: affinity constant KM for glyphosate uptake): 125 µM
